# Calls of active or inactive are those of the source. The rule behind the calls is not given here.
# Key:
# Pichia kudriavzevii [1] = test: Antifungal activity against Candida krusei at 300 ug/disk by disk diffusion assay; type: functional; conditions: read-out: IZ
# Outline: (§1)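 Disk diffusion on agar; test material applied as μg per paper disk (doses up to 300 μg/disk); activity read as zone of growth inhibition in mm.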
# Candida albicans [2] = test: Antifungal activity against Candida albicans isolate 96-489 at 300 ug/disk by disk diffusion assay; type: functional; conditions: read-out: IZ
# Outline: (§2)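 Agar disk diffusion against a panel of five Candida species, including fluconazole-resistant strains. Compound was applied per disk at doses up to 300 μg/disk. Activity was read as the diameter of the zone of growth inhibition, in mm.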
# Nakaseomyces glabratus [3] = test: Antifungal activity against fluconazole-resistant Candida glabrata at 300 ug/disk by disk diffusion assay; type: functional; conditions: read-out: IZ; outline: as §2
# Candida albicans [4] = test: Antifungal activity against Candida albicans ATCC 14503 at 300 ug/disk by disk diffusion assay; type: functional; conditions: read-out: IZ; outline: as §1
# Candida albicans [5] = test: Antifungal activity against fluconazole-resistant Candida albicans CDFR1 […]; type: functional
# Candida albicans [6] = test: Antifungal activity against fluconazole-resistant Candida albicans CDFR1 at 300 ug/disk by disk diffusion assay; type: functional; conditions: read-out: IZ; outline: as §2
# Nakaseomyces glabratus [7] = test: Antifungal activity against fluconazole-resistant Candida glabrata at 5 ug/disk by disk diffusion assay; type: functional; conditions: read-out: IZ; outline: as §2
# Candida albicans [8] = test: Antifungal activity against Candida albicans isolate 96-489 at 5 ug/disk by disk diffusion assay; type: functional; conditions: read-out: IZ; outline: as §1
# Candida albicans [9] = test: Antifungal activity against fluconazole-resistant Candida albicans CDFR1 at 5 ug/disk by disk diffusion assay; type: functional; conditions: read-out: IZ; outline: as §2
# Candida albicans [10] = test: Antifungal activity against Candida albicans isolate 96-489 after 24 hrs by microbroth dilution method; type: functional; conditions: isolate 96-489, 24 h
# Outline: (§3)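 Microbroth dilution MIC in RPMI medium, incubated at 37 °C for 24 h; MIC reported in μg/mL.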
# Candida albicans [11] = test: Antifungal activity against Candida albicans ATCC 14503 after 24 hrs by microbroth dilution method; type: functional; conditions: ATCC 14503, 24 h; outline: as §3
# Candida albicans [12] = test: Antifungal activity against Candida albicans ATCC 14503 at 5 ug/disk by disk diffusion assay; type: functional; conditions: read-out: IZ; outline: as §1
# Pichia kudriavzevii [13] = test: Antifungal activity against Candida krusei after 48 hrs by microbroth dilution method; type: functional
# Outline: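 Microbroth dilution MIC in RPMI medium at 37 °C, with incubation extended to 48 h; MIC given in μg/mL.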
# Pichia kudriavzevii [14] = test: Antifungal activity against Candida krusei at 5 ug/disk by disk diffusion assay; type: functional; conditions: read-out: IZ; outline: as §1
# Candida albicans [15] = test: Antifungal activity against Candida albicans ATCC 14503 up to 300 ug/disk by paper disk diffusion assay; type: functional, organism-based; outline: as §1
# Nakaseomyces glabratus [16] = test: Antifungal activity against Candida glabrata up to 300 ug/disk by paper disk diffusion assay; type: functional, organism-based; outline: as §1
# Candida albicans [17] = test: Antifungal activity against Candida albicans isolate 96-489 up to 300 ug/disk by paper disk diffusion assay; type: functional, organism-based; outline: as §1
# Pichia kudriavzevii [18] = test: Antifungal activity against Candida krusei up to 300 ug/disk by paper disk diffusion assay; type: functional, organism-based; outline: as §1
# Pichia kudriavzevii [19] = test: Antifungal activity against Candida krusei at 10 ug/disk by disk diffusion assay; type: functional; conditions: read-out: IZ; outline: as §1
# Candida albicans [20] = test: Antifungal activity against Candida albicans isolate 96-489 at 10 ug/disk by disk diffusion assay; type: functional; conditions: read-out: IZ; outline: as §1
# Pseudomonas aeruginosa = test: Antibacterial activity against Pseudomonas aeruginosa; type: functional, organism-based
# Nakaseomyces glabratus [21] = test: Antifungal activity against fluconazole-resistant Candida glabrata at 10 ug/disk by disk diffusion assay; type: functional; conditions: read-out: IZ; outline: as §2
# Candida albicans [22] = test: Antifungal activity against Candida albicans ATCC 14503; type: functional
# Staphylococcus aureus = test: Antibacterial activity against Staphylococcus aureus; type: functional, organism-based
# Escherichia coli = test: Antibacterial activity against Escherichia coli; type: functional, organism-based
# Candida albicans [23] = test: Antifungal activity against fluconazole-resistant Candida albicans CDFR1 at 10 ug/disk by disk diffusion assay; type: functional; conditions: read-out: IZ; outline: as §2
# Candida albicans [24] = test: Antifungal activity against Candida albicans ATCC 14503 at 10 ug/disk by disk diffusion assay; type: functional; conditions: read-out: IZ; outline: as §2
Compound,zone of inhibition at 300 µg/disc (Pichia kudriavzevii [1]) [mm],zone of inhibition at 300 µg/disc (Candida albicans [2]) [mm],zone of inhibition at 300 µg/disc (Nakaseomyces glabratus [3]) [mm],zone of inhibition at 300 µg/disc (Candida albicans [4]) [mm],MIC (Candida albicans [5]) [µg/mL],Activity (Candida albicans [15]),Activity (Nakaseomyces glabratus [16]),Activity (Candida albicans [17]),Activity (Pichia kudriavzevii [18]),other results
CC(C)(C)C(O)c1cocn1 (stereo not given),0,0,0,0,> 32,,,,,zone of inhibition at 300 µg/disc (Candida albicans [6]): 0 mm
C[C@@H](O[Si](C)(C)C(C)(C)C)[C@@H]1OC(C)(C)O[C@@H]1C[C@H](O)c1cocn1,9,0,0,10,> 32,,,,,zone of inhibition at 300 µg/disc (Candida albicans [6]): 0 mm
C[C@@H]1[C@H](O)[C@@H](C)/C=C/C=C/C=C/C=C/C=C/C=C/C=C/[C@H](O[C@@H]2O[C@H](C)[C@@H](O)[C@H](N)[C@@H]2O)C[C@@H]2O[C@](O)(C[C@@H](O)C[C@@H](O)[C@H](O)CC[C@@H](O)C[C@@H](O)CC(=O)O[C@H]1C)C[C@H](O)[C@H]2C(=O)O [AMPHOTERICIN B],,,,,> 32,,,,,zone of inhibition at 5 µg/disc (Nakaseomyces glabratus [7]): 19 mm; zone of inhibition at 5 µg/disc (Candida albicans [8]): 12 mm; zone of inhibition at 5 µg/disc (Candida albicans [9]): 23 mm; MIC (Candida albicans [10]): 0.5 µg/mL; MIC (Candida albicans [11]): 0.5 µg/mL; zone of inhibition at 5 µg/disc (Candida albicans [12]): 22 mm; MIC (Pichia kudriavzevii [13]): 0.25 µg/mL; zone of inhibition at 5 µg/disc (Pichia kudriavzevii [14]): 15 mm
CSc1ncc(C(O)C(C)(C)C)o1 (stereo not given),0,,,,,,,,,
CCCCCCCCCCCCCC(=O)OC(c1ccccc1)c1nc(C(O)CCC)co1 (stereo not given),,,,,,inactive,inactive,inactive,inactive,
CCCCCCCCCCCCCC(=O)OC(c1ccc2ccccc2c1)c1cnco1 (stereo not given),,,,,,,,,,MIC (Candida albicans [10]): > 64 µg/mL; MIC (Candida albicans [11]): > 64 µg/mL; MIC (Pichia kudriavzevii [13]): > 64 µg/mL
C[C@@H](O[Si](C)(C)C(C)(C)C)[C@@H]1OC(C)(C)O[C@@H]1C[C@@H](O)c1cocn1,0,0,0,8,> 32,,,,,zone of inhibition at 300 µg/disc (Candida albicans [6]): 0 mm
CCCCCCCCCCCCCC(=O)OC(c1cnco1)c1nc(C(O)CCC)co1 (stereo not given),,,,,,inactive,inactive,inactive,inactive,
CCCC(O[Si](C)(C)C(C)(C)C)c1coc(C(O)c2ccco2)n1 (stereo not given),,,,,,inactive,inactive,inactive,inactive,
CSc1ncc(C(O)c2ccc(Br)cc2)o1 (stereo not given),9,12,,13,,,,,,MIC (Candida albicans [10]): 8 µg/mL; MIC (Candida albicans [11]): 4 µg/mL; MIC (Pichia kudriavzevii [13]): 4 µg/mL
COc1ccc(C(O)c2cnc(SC)o2)cc1 (stereo not given),0,0,,8,,,,,,
CCCCCCCCCCCCCC(=O)OC(c1cnco1)C(C)(C)C (stereo not given),0,0,0,0,> 32,,,,,zone of inhibition at 300 µg/disc (Candida albicans [6]): 0 mm
CCCCCCCCCCCCCC(=O)OC(c1cnco1)c1nc(C(CCC)O[Si](C)(C)C(C)(C)C)co1 (stereo not given),,,,,,inactive,inactive,inactive,inactive,
CCCC(O[Si](C)(C)C(C)(C)C)c1coc(C(O)c2ccccc2)n1 (stereo not given),,,,,,inactive,inactive,inactive,inactive,
CCCCCCCCCCCCCC(=O)OC(c1ccccc1)c1nc(C(CCC)O[Si](C)(C)C(C)(C)C)co1 (stereo not given),,,,,,inactive,inactive,inactive,inactive,
CCCCCCCCCCCCCC(=O)OC(c1ccccc1)c1cnco1 (stereo not given),0,0,0,0,> 32,,,,,zone of inhibition at 300 µg/disc (Candida albicans [6]): 0 mm
CCCCCCCCCCCCCC(=O)OC(c1ccco1)c1nc(C(O)CCC)co1 (stereo not given),,,,,,inactive,inactive,inactive,inactive,
CCCC(O[Si](C)(C)C(C)(C)C)c1coc(C(O)c2cnco2)n1 (stereo not given),,,,,,inactive,inactive,inactive,inactive,
CCCCCCCCCCCCCC(=O)OC(c1cnc(SC)o1)C(C)(C)C (stereo not given),0,0,0,0,> 32,,,,,zone of inhibition at 300 µg/disc (Candida albicans [6]): 0 mm
CCCCCCCCCCCCCC(=O)O[C@@H](c1cnco1)c1nc([C@@H](O)C[C@@H](O)[C@@H](O)[C@@H](C)O)co1 [BENGAZOLE A],,,,,> 32,,,,,zone of inhibition at 10 µg/disc (Pichia kudriavzevii [19]): 35 mm; zone of inhibition at 10 µg/disc (Candida albicans [20]): 15 mm; Activity (Pseudomonas aeruginosa): inactive; zone of inhibition at 10 µg/disc (Nakaseomyces glabratus [21]): 15 mm; MIC (Candida albicans [10]): 1 µg/mL; MIC (Candida albicans [22]): 1 µg/mL; Activity (Staphylococcus aureus): inactive; MIC (Candida albicans [11]): 1 µg/mL; Activity (Escherichia coli): inactive; zone of inhibition at 10 µg/disc (Candida albicans [23]): 50 mm; zone of inhibition at 10 µg/disc (Candida albicans [24]): 50 mm
OC(c1ccc2ccccc2c1)c1cnco1 (stereo not given),7.5,,,10,,,,,,MIC (Candida albicans [10]): 32 µg/mL; MIC (Candida albicans [11]): > 64 µg/mL; MIC (Pichia kudriavzevii [13]): > 64 µg/mL
CCCCCCCCCCCCCC(=O)OC(c1ccc2ccccc2c1)c1cnc(SC)o1 (stereo not given),,,,,,,,,,MIC (Candida albicans [10]): > 64 µg/mL; MIC (Candida albicans [11]): > 64 µg/mL; MIC (Pichia kudriavzevii [13]): > 64 µg/mL
CCCCCCCCCCCCCC(=O)OC(c1ccco1)c1nc(C(CCC)O[Si](C)(C)C(C)(C)C)co1 (stereo not given),,,,,,inactive,inactive,inactive,inactive,
O=Cc1cocn1,,,10,,> 32,,,,,
OC(c1ccccc1)c1cnco1 (stereo not given),9,,,10,,,,,,
CCCCCCCCCCCCCC(=O)OC(c1ccccc1)c1cnc(SC)o1 (stereo not given),0,0,0,0,> 32,,,,,zone of inhibition at 300 µg/disc (Candida albicans [6]): 0 mm
CCCCCCCCCCCCCC(=O)OC(c1ccc(Br)cc1)c1cnc(SC)o1 (stereo not given),0,0,0,0,> 32,,,,,MIC (Candida albicans [10]): > 64 µg/mL; MIC (Candida albicans [11]): > 64 µg/mL; MIC (Pichia kudriavzevii [13]): > 64 µg/mL; zone of inhibition at 300 µg/disc (Candida albicans [6]): 0 mm
CSc1ncc(C(O)c2ccccc2)o1 (stereo not given),9,,,10,,,,,,

# — ChEMBL document CHEMBL1136914, “Synthesis and structure-activity relationships of bengazole A analogs” (2009)
